# Measurements from the RNAGym collection of RNA variant scans (doi:10.1126/science.aae0568).
# This sample holds only a part of the variants without activity.
# B1: tRNA (parent)
# chain: GUUCCGUUGGCGUAAUGGUAACGCGUCUCCCUCCUAAGGAGAAGACUGCGGGUUCGAGUCCCGUACGGAACG
# Variants of: B1
# Experiment: yeast fitness relative to wild type (ratio to wild type); higher = fitter; tRNA-Arg(CCU), competitive growth, 37 C, YPD
# Outline: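 A pool of Saccharomyces cerevisiae strains, each with a tRNA-Arg(CCU) gene variant at the native genomic locus, was competed in YPD at 37°C for 24 hours across six parallel replicates. The variants had been chemically synthesised at a 3% per-site mutation rate over 69 sites, and gene amplicons before and after competition were read by 100-nucleotide paired-end sequencing. Darwinian fitness relative to wild type rested on changes in genotype frequencies. Genotypes required ≥ 100 starting reads, and estimates < 0.5 were set to 0.5.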
row,Variant,yeast fitness
1,GUUCCGUUGGCGUAAUGCUAUCGCGUCUCGCUCCUAAGGAGAAGACUGCGGGUUCGAGUCCCGUACGGCACG [G18C A21U C30G A69C],0.555
2,GUUCCGUUGGCGUAAUGCUAAUGCGUCUCCCUCGUAAGGAGAUGACUGCGGGUUCGAGUCCCGUACGGAACG [G18C C22U C34G A43U],≤ 0.5
3,GUUCCGUUGGCGUAAUGAUAACGCGUCUCCCACCUAAGGAGAAAACUGCGGGUUCGAGUCCCGUCCGGAACG [G18A U32A G44A A65C],≤ 0.5
4,GUUCCGUUGGCGUAAUGCUAACGCGUCUCCCUCCUAAGGAGAAGACUGCGGGUUCGAGUCCCGUACGGAGCG [G18C A70G],0.588
5,GUUCCGUUGGCGUAAUGCUAACGCGUCUCCCUCCUAAGGAGAAGACUGCGGGUUCGAGUCCCGUACGGAUCG [G18C A70U],0.737
6,GUUCCGUUGGCGUAAUGAUAACGCGUCACCCUCCUAAGGAGGAGCCUGCGGGUUCGAGUCCCGUACGGAACG [G18A U28A A42G A45C],≤ 0.5
7,GUUCCGUUGGCGUAAUGCUUACGCGUCUCCUUCCUAAGGAGAAGACUACGGGUUUGAGUCCCGUACGUAACG [G18C A20U C31U G48A C55U G68U],0.586
8,GUUCCGUUGGCGUAAUGCUAACGCGUCUCCCUCCUAAGGAGAUGACUGCGGGUUCGAGUCCCGUACGGAACG [G18C A43U],0.674
9,GUUCCGUUGGCGUAAUGAUAACGCGUCUCCCUCCUAAGGAGAAGACUGCGGGAUCGAGUCCCGUAUGGAACG [G18A U53A C66U],≤ 0.5
10,GUUCCGUUGGCGUAAUGAUAACGCGUCUCCCUCCUAAGGAGAAGACUGCGGGUACGAGUCCCGUACGGAACG [G18A U54A],0.597
11,GUUCCGUUGGCGUAAUGCUUACGCGUCUCCCUCUUAAGGCGAAGACUGUGGGUUCGAGUCCCGCAUGGAACG [G18C A20U C34U A40C C49U U64C C66U],0.549
12,GUUCCGUUGGCGUAAUGCUAACGCGUCUCCCUCCUAGGGAGAAGACUGCGAGUUCGAGUCUCGUAAGGAACG [G18C A37G G51A C61U C66A],≤ 0.5
13,GUUCCGUUGGCGUAAUGCUGACGCGUCUACCUCCUAAGGAGAAGACUGCGGGUUCGAGUCCCGUACAGAACG [G18C A20G C29A G67A],≤ 0.5
14,GUUCCGUUGGCGUAAUGAUAACGCGUCUCCCCCCUAAGGAGAAGACUGCGGGUUCGAGUCCCGUGCGGAACG [G18A U32C A65G],0.535
15,GUUCCGUUGGCGUAAUGCUAAUGCGUCUACCUCCUAAGGAGGAGACUGCGGGUUCGAGUCCCGUACGGAACG [G18C C22U C29A A42G],0.541
16,GUUCCGUUGGCGUAAUGCUAGCGCGUAUCUCUCCUAAAGAGAAGACUGCGGGUUCGAGUCCCGUACGGAACG [G18C A21G C27A C30U G38A],0.547
17,GUUCCGUUGGCGUAAUGCUAACGCGUCUCCCUCCUGAGGAGAAGACUGCGGGUUCGAGUCCCGUACGGAACG [G18C A36G],0.769
18,GUUCCGUUGGCGUAAUGCUAACGCGUCUCCCUCCUUAGGAGAAGACUGCGGGUUCGAGUCCCGUACGGAACG [G18C A36U],0.551
19,GUUCCGUUGGCGUAAUGCUAACGCGUCUCCCUCCUACGGAGAAGACUGGGGGUUCGAGUCCCGUACGGAACG [G18C A37C C49G],0.663

row,Variant,yeast fitness
1,GUUCCGUUGGCGUAAUGCUAAGGCGUCUCCCUCCUAAGGAGAAGACUGCGGGUUAGAGUCCCGUACGGAUCG [G18C C22G C55A A70U],≤ 0.5
2,GUUCCGUUGGCGUAAUGCUAACGCGUCUCCCUCCUAAGGAGAAGUCUGCGGGUUCUAGUCCCGAACGGCACG [G18C A45U G56U U64A A69C],0.786
3,GUUCCGUUGGCGUAAUGCUAACGCGUCUCCCUCCUAAGGAGCAGACUGCGGGUACGAGUCCCGUACGGAACG [G18C A42C U54A],≤ 0.5
4,GUUCCGUUGGCGUAAUGCUAACGCGUCUCCCUCCUAAGGAGACGACUGCGGGUUCGAGUCCAGUACGGAACG [G18C A43C C62A],≤ 0.5
5,GUUCCGUUGGCGUAAUGCUAAUGCGUCUCCCUCCUAAGGAGAAGACUGCGGGUUCGAGUCCCGUACGGAACG [G18C C22U],0.558
6,GUUCCGUUGGCGUAAUGCUAAGGCGUCUCCCUCCUAAGGAGAAGACUGCGGGUUCGAGUCCCGUACGGAACG [G18C C22G],0.682
7,GUUCCGUUGGCGUAAUGCUAACGCGUCUCCCUCCUAAGGAGAAGCCUGCGGGUUCGAGUCCCGUUCGGAACG [G18C A45C A65U],≤ 0.5
8,GUUCCGUUGGCGUAAUGCUAACGCGUCUCCCUCCUAAGGAGAAGACUGCGGGUUCGAGUCCCGUACGGAACG [G18C],0.659
9,GUUCCGUUGGCGUAAUGCUAACGCGUCUCCCUCCUUAGGAGAAGACUGCGGGUUCGAGUCCCGUACGGAUCG [G18C A36U A70U],≤ 0.5
10,GUUCCGUUGGCGUAAUGCUAAUGCGGCUCGCUCCUAAGGAGAAGACUGCGGGUUGGAGUCCCGUAAGGAACG [G18C C22U U26G C30G C55G C66A],≤ 0.5
11,GUUCCGUUGGCGUAAUGAUAACGCGUCUCCCACCUAAGGAGAAGACUGCGGGUUCGAGUCCCGUACGGAACG [G18A U32A],0.513
12,GUUCCGUUGGCGUAAUGCUAACGCGUCUCCCUCCUAAGGAGAAGACUGCGGGUUCGAGUCCCGUUCGGAACG [G18C A65U],0.691
13,GUUCCGUUGGCGUAAUGCUAGCGCGUCUCCCUCCUAAGGAGAAGACUGCGGGUUCGAGUCCCGUACGGACCG [G18C A21G A70C],0.572
14,GUUCCGUUGGCGUAAUGCUAACGCGUCUCCCUCCUAAGGAGAAGACUGCGGGUUCGGGACCUGUACGGAACG [G18C A57G U59A C62U],≤ 0.5
15,GUUCCGUUGGCGUAAUGCUAACGCGUCUCCCUCCUAAGGCGAAGACUGCGGGUUCGAGUCUCGUACGGAACG [G18C A40C C61U],≤ 0.5
16,GUUCCGUUGGCGUAAUGCUAAUGCGUCUCCAUCCUAAGGAGAAGACUGCGGGUUCGAGUCGCGUACGGAACG [G18C C22U C31A C61G],≤ 0.5
17,GUUCCGUUGGCGUAAUGCUAACGCGUCUCCCUCCUAAGGUGAAGACUGCGGGUUCGAGUCCCGUACGGAGCG [G18C A40U A70G],0.632
18,GUUCCGUUGGCGUAAUGCUAAUGCGUCUCCCUCCUAAGGAGAAGACUGCGGGUUCGAGUCUCGUACGGAACG [G18C C22U C61U],≤ 0.5
19,GUUCCGUUGGCGUAAUGCUAAAGCGUCUCCCUCCUAAGGAGAAGCUUGCGGGUUCGAGUCCCGUCCGGAACG [G18C C22A A45C C46U A65C],≤ 0.5
